Data set [1] concerns the target Thyroid hormone receptor alpha (Homo sapiens, UniProt P10827). As to the kind of experiment: Displacement of [125I]T3 from recombinant thyroid hormone receptor alpha expressed in sf9 cells by scintillation proximity assay.
Data set [2] has as its target Thyroid hormone receptor beta (Homo sapiens, UniProt P10828). The experiment in a line: Displacement of [125I]T3 from recombinant thyroid hormone receptor beta expressed in sf9 cells by scintillation proximity assay. (Displacement assays read how much labelled ligand stays bound in the presence of the test substance.)
A short description of data set [3]: Inhibition of CYP3A in Sprague-Dawley rat liver microsome at 10 uM. The format is ADME. To be noted: microsomes.
A further data set relates to Hepatocyte. The experiment in a line: Cmax per10'6 cells in Sprague-Dawley rat hepatocytes at 10 uM. The format is ADME, Liver. On the set-up: dose 10 uM. A digest of the protocol:
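Freshly isolated rat hepatocytes were incubated with compound. Intracellular levels of the active phosphonate were followed over time and expressed per 10⁶ cells, giving Cmax and tmax.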

Data set [4] in a line: Clearance in Sprague-Dawley rat at 5 mg/kg, iv. The format is ADME, organism-based. Set-up: dose 5 mg/kg, route intravenous. To be noted: in vivo. A digest of the protocol: (§1)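 Male SD rats received a 5 mg/kg i.v. dose. Parameters were derived from the plasma concentration–time profile of the parent and its active metabolite.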
Data set [5] can be described thus: Volume of distribution in Sprague-Dawley rat at 5 mg/kg, iv. The class given is ADME, organism-based. Set-up: dose 5 mg/kg, route intravenous. To be noted: in vivo.
A short description of data set [6]: Half life in Sprague-Dawley rat at 5 mg/kg, iv. The class given is ADME, organism-based. Set-up: dose 5 mg/kg, route intravenous. To be noted: in vivo. A digest of the protocol: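 Male SD rats given a single 5 mg/kg i.v. dose. Half-life derived from the plasma concentration–time profile of the parent compound.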
Data set [7] is described as follows: Cmax in Sprague-Dawley rat at 5 mg/kg, iv. The class given is ADME, organism-based. On the set-up: dose 5 mg/kg, route intravenous. To be noted: in vivo. The procedure, abridged: as §1
Data set [8] is described as follows: AUC (0 to 24 hrs) in Sprague-Dawley rat at 5 mg/kg, iv. The format is ADME, organism-based. Set-up: time < 24 hr, dose 5 mg/kg, route intravenous. To be noted: plasma. The procedure, abridged: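 Male SD rats received MB07344 at 5 mg/kg i.v. Pharmacokinetic parameters, including AUC over 0–24 h, were derived from the temporal plasma concentration profile of MB07344.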

The nature of data set [9]: Drug excretion in Sprague-Dawley rat urine at 2 mg/kg, iv after 96 hrs. The class given is ADME, organism-based. To be noted: read-out: Activity. Set-up: dose 2 mg/kg, route intravenous. A digest of the protocol: (§2)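 Mass balance used male SD rats (n = 6) given [³H]-labelled compound (2 mg/kg, 45.5 mCi/mmol) as an i.v. bolus. Cumulative radioactivity in urine, wash and feces was monitored at 0, 12, 24, 48, 72 and 96 h.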

A short description of data set [10]: Drug excretion in Sprague-Dawley rat feces at 2 mg/kg, iv after 96 hrs. The settings on record: faeces, read-out: Activity. The format is ADME, organism-based. Set-up: dose 2 mg/kg, route intravenous. The procedure, abridged:
as §2

The nature of data set [11]: Drug excretion in bile duct-canulated Sprague-Dawley rat bile at 10 mg/kg, iv. The settings on record: read-out: Activity. On the set-up: dose 10 mg/kg, route intravenous. The format is ADME, organism-based. The procedure, abridged: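 Naïve and bile duct-cannulated SD rats (n = 3 per group) received 10 mg/kg i.v. Compound levels were measured in the collected bile and in plasma.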

A short description of data set [12]: AUC (0 to 24 hrs) in bile-diverted Sprague-Dawley rat at 10 mg/kg, iv. The class given is ADME, organism-based. On the set-up: time < 24 hr, dose 10 mg/kg, route intravenous. The settings on record: plasma. A digest of the protocol: (§3)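 Male SD rats, naïve or bile duct-cannulated (n = 3 per group), given MB07344 at 10 mg/kg i.v. MB07344 measured in plasma and in collected bile. AUC over 0–24 h taken from the plasma concentration–time profile.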

Data set [13] is described as follows: AUC (0 to 24 hrs) in Sprague-Dawley rat at 10 mg/kg, iv. The format is ADME, organism-based. Set-up: time < 24 hr, dose 10 mg/kg, route intravenous. To be noted: plasma. A digest of the protocol:
as §3

Chain of Thyroid hormone receptor beta (P10828 whole entry): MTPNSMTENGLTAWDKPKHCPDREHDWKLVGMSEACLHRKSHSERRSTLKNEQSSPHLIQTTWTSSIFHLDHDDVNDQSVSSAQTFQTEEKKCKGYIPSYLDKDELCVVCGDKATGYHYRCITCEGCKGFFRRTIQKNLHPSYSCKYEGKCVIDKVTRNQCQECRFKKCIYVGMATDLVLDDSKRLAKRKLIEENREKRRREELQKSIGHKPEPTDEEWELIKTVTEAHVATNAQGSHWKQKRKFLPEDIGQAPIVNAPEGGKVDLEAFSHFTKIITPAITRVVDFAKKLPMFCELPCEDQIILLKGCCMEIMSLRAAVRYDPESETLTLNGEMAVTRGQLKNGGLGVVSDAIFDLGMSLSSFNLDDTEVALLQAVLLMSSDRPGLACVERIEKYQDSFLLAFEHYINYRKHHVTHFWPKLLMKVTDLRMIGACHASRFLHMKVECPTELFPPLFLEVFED
Chain of Thyroid hormone receptor alpha (P10827 whole entry): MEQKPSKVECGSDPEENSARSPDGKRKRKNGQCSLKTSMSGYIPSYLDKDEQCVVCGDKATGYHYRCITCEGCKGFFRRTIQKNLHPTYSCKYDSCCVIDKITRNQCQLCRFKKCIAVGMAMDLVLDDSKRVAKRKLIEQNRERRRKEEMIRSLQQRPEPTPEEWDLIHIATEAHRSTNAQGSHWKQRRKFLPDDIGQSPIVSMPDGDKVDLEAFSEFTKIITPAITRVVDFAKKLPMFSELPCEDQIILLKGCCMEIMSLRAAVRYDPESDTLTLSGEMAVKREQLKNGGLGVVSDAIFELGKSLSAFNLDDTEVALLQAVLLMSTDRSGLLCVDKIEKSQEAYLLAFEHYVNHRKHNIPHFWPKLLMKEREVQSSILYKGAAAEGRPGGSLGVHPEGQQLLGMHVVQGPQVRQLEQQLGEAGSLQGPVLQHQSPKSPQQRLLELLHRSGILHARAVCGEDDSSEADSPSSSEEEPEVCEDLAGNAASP

On to `Cc1cc(OCP(=O)(O)O)cc(C)c1Cc1ccc(O)c(C(C)C)c1` [MB07344], for which the inhibitory constant (Ki) – broadly, a dissociation constant, usually derived from enzyme kinetics or from competition with a known ligand – in data set [1] came out at 35.2 nM; in data set [2], 2.17 nM. Besides, the Activity entry in data set [3] is on record as “Not Active”. Further, the Cmax in the data set on Hepatocyte worked out at 1.77 nmol; in [7], 40400 ng/mL. Also, the clearance (as a rule, the rate of elimination divided by the concentration) in [4] was 4.67 mL/min/kg. In data set [5], the distribution volume (Vd) (as a rule, the apparent volume that relates the amount in the body to the concentration in plasma or blood) amounted to 0.39 L/kg. Besides, the half-life (usually how long it takes for the measured level to halve) in data set [6] is 1.27 h. In addition, the AUC(0-t) (commonly exposure summed from dosing to a finite time, without extrapolation to infinity) at 24 h in data set [8] came to 16600 ng·h/mL; in data set [12] it was 48100 ng·h/mL; in data set [13], 35100 ng·h/mL. The dose excreted at 96 h in data set [9] came out at 2%; in [10] it was 98%. In addition, in data set [11], the dose excreted came to 50%.
